The source of these data is ChEMBL document CHEMBL3085774, “Design of novel potent inhibitors of human uridine phosphorylase-1: synthesis, inhibition studies, thermodynamics, and in vitro influence on 5-fluorouracil cytotoxicity” (J Med Chem, 2013).

Structures are written as SMILES. Calls of active or inactive are those of the source. No cut-off for these calls is given here.

Data set [1] has as its target T1, Thymidine phosphorylase (Homo sapiens, UniProt P19971).
T1 sequence (P19971 whole entry): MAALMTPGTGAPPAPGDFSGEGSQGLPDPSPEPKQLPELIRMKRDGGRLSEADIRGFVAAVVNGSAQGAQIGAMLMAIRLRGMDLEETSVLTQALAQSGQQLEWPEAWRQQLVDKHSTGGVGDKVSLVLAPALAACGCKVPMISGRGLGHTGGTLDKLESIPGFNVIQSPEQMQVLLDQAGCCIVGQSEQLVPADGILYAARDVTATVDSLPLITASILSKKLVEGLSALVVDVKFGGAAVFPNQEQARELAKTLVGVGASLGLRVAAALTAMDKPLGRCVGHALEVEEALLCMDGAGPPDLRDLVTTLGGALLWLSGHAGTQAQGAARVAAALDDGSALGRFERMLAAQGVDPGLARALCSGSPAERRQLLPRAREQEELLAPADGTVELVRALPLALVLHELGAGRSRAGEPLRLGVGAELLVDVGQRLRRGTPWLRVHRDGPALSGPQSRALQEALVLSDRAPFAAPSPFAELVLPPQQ
The data set can be described thus: Inhibition of human thymidine phosphorylase.

The target in data set [2] is T2, Uridine phosphorylase 1 (Homo sapiens, UniProt Q16831). Put plainly: Inhibition of human recombinant UP1 expressed in Escherichia coli Rosetta (DE3) using URD and inorganic phosphate as substrate at 1 uM after 60 seconds by spectrophotometric analysis relative to control. The essentials:
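Assay mix: 100 mM Tris pH 7.4, 100 nM recombinant hUP1, uridine 50 μM and Pi 2 mM (their Km values), inhibitor 1 μM final. Run 60 s at 37 °C under initial-rate conditions, following A280 decrease as uridine converts to uracil. Percent inhibition relative to uninhibited activity; DMSO control at up to 1% final.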
Target sequence in this assay (Q16831 whole entry, looked up): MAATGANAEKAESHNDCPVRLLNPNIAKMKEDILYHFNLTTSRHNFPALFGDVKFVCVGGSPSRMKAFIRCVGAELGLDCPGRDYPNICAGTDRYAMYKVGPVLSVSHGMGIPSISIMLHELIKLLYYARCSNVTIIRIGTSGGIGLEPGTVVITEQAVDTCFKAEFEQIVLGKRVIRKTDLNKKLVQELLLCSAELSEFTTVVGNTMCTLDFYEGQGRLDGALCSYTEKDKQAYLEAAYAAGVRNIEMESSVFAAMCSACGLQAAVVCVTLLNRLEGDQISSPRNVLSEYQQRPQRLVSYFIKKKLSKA

Data set [3] deals with T2, Uridine phosphorylase 1. The data set can be described thus: Non-competitive inhibition of human recombinant UP1 expressed in Escherichia coli Rosetta (DE3) using inorganic phosphate as substrate assessed as equilibrium dissociation constant for enzyme-inhibitor complex by Lineweaver-Burk plot analysis. The essentials:
(§1)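 Pi varied 0.1–12 mM with uridine fixed at 50 μM. Four inhibitor levels (0.1–5 μM), 100 nM enzyme, 100 mM Tris pH 7.4, 37 °C. Initial rates read as decreasing A280. Kis from slopes and Kii from intercepts of Lineweaver–Burk plots; inhibition mode from line patterns. Duplicates.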
Target sequence in this assay (Q16831 whole entry, looked up): as above

For data set [4], the target named is T2, Uridine phosphorylase 1. The data set can be described thus: Non-competitive inhibition of human recombinant UP1 expressed in Escherichia coli Rosetta (DE3) using inorganic phosphate as substrate assessed as equilibrium dissociation constant for enzyme-substrate-inhibitor complex by Lineweaver-Burk plot analysis. In short, it runs like this: as §1
Target sequence in this assay (Q16831 whole entry, looked up): as above
Data set [5] deals with T2, Uridine phosphorylase 1. Put plainly: Time dependent inhibition of human recombinant UP1 expressed in Escherichia coli Rosetta (DE3) using URD and inorganic phosphate as substrate at 1 uM by spectrophotometric analysis. The essentials: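 Enzyme (100 nM) preincubated with 1 μM inhibitor (final), then added to the standard reaction mix (Tris pH 7.4, 50 μM uridine, 2 mM Pi, 37 °C) at times up to 30 min. Change in initial velocity followed by A280 and percent inhibition calculated.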
Target sequence in this assay (Q16831 whole entry, looked up): as above

Data set [6] deals with T2, Uridine phosphorylase 1. The data set can be described thus: Non-competitive inhibition of human recombinant UP1 expressed in Escherichia coli Rosetta (DE3) using URD as substrate assessed as equilibrium dissociation constant for enzyme-substrate-inhibitor complex by Lineweaver-Burk plot analysis. In short, it runs like this:
(§2)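 Uridine varied 20–600 μM with Pi fixed at 2 mM. Four inhibitor levels from 0.1 to 5 μM, 100 nM hUP1, 100 mM Tris pH 7.4, 37 °C. Uracil formation followed as the fall in A280 under initial-rate conditions. Kis from slopes and Kii from intercepts of Lineweaver–Burk plots; mode taken from line patterns. Duplicate measurements.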
Target sequence in this assay (Q16831 whole entry, looked up): as above

The target in data set [7] is T2, Uridine phosphorylase 1. Put plainly: Non-competitive inhibition of human recombinant UP1 expressed in Escherichia coli Rosetta (DE3) using URD as substrate assessed as equilibrium dissociation constant for enzyme-inhibitor complex by Lineweaver-Burk plot analysis. In short, it runs like this:
as §2
Target sequence in this assay (Q16831 whole entry, looked up): as above

For data set [8], the target named is T2, Uridine phosphorylase 1. Put plainly: Competitive inhibition of human recombinant UP1 expressed in Escherichia coli Rosetta (DE3) using URD as substrate by Lineweaver-Burk plot analysis. In short, it runs like this: as §2
Data set [9] deals with T2, Uridine phosphorylase 1. Put plainly: Uncompetitive inhibition of human recombinant UP1 expressed in Escherichia coli Rosetta (DE3) using inorganic phosphate as substrate by Lineweaver-Burk plot analysis. In short, it runs like this:
as §1

In data set [10] the test system is SW-620. Put plainly: Potentiation of 5-FU-induced cytotoxicity against human SW620 cells assessed as reduction in compound IC50 at 30 uM after 72 hrs by MTT assay relative to control. The data set is classed as functional. The essentials: (§3)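 5-FU concentration–response over 72 h (HaCat 0.25–20 μM; HT-29 0.25–50 μM; SW-620 0.5–150 μM), with or without 30 μM inhibitor. Seeding and adhesion as for the viability assay. MTT read-out at 495 nm; 5-FU IC50 from semilog curves by nonlinear regression. Three independent experiments in quadruplicate; one-way ANOVA with Bonferroni test.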
Background: Tetrazolium dyes change colour on reduction, which living cells bring about.

Data set [11] deals with HaCaT. Put plainly: Cytotoxicity against human HaCaT cells at 1 to 100 uM after 72 hrs by MTT assay. The data set is classed as cell-based. The essentials: (§4)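 Cells seeded at 7 × 10³ per well, allowed to adhere 48 h (HaCat) or 24 h (HT-29, SW-620). Exposed 72 h to 1–100 μM compound, 37 °C, 5% CO2. MTT 10% (v/v) for 3 h; formazan dissolved in DMSO and read at 495 nm. Viability relative to untreated cells; controls of medium and 1% DMSO. Mean ± SEM of three experiments in quadruplicate.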

Data set [12] deals with SW-620. The data set can be described thus: Cytotoxicity against human SW620 cells at 1 to 100 uM after 72 hrs by MTT assay. Format: functional, cell-based. The essentials:
as §4

Data set [13] deals with HT-29. Put plainly: Cytotoxicity against human HT-29 cells at 1 to 100 uM after 72 hrs by MTT assay. Format: functional, cell-based. The essentials:
as §4

The test system of data set [14] is HaCaT. The data set can be described thus: Effect on 5-FU-induced cytotoxicity against human HaCaT cells at 30 uM after 72 hrs by MTT assay. The data set is classed as cell-based. In short, it runs like this: as §3
The test system of data set [15] is HT-29. The data set can be described thus: Protection against 5-FU-induced cytotoxicity against human HT-29 cells assessed as increase in compound IC50 at 30 uM after 72 hrs by MTT assay relative to control.
Data set [16] has as its system HT-29. The data set can be described thus: Potentiation of 5-FU-induced cytotoxicity against human HT-29 cells assessed as reduction in compound IC50 at 30 uM after 72 hrs by MTT assay relative to control. Format: functional. The essentials:
as §3

For data set [17], the target named is T2, Uridine phosphorylase 1. Put plainly: Binding affinity to human recombinant UP1-R1P binary complex expressed in Escherichia coli Rosetta (DE3) at 50 uM R1P by isothermal titration calorimetric analysis. In short, it runs like this:
(§5)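 ITC at 310.15 K (37 °C): 56 μM hUP1 in 50 mM Tris HCl pH 7.4, alone or as binary complex with 10 mM Pi or R1P (50–200 μM, final). One 0.5 μL injection (discarded), then 26 injections of 1.5 μL ligand. Dilution heats subtracted. Fit to one-set-of-sites model for ΔH°, Keq and n; ΔG° and ΔS° calculated.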
In general terms: ITC needs no label: the signal is the heat of the interaction.
Target sequence in this assay (Q16831 whole entry): as the sequence (Q16831 whole entry, looked up) above

A short description of data set [18]: Inhibition of mouse UPase by Dixon plot analysis.
Data set [19] deals with T2, Uridine phosphorylase 1. Put plainly: Binding affinity to human recombinant UP1 expressed in Escherichia coli Rosetta (DE3) by isothermal titration calorimetric analysis. The essentials:
as §5
Target sequence in this assay (Q16831 whole entry): as the sequence (Q16831 whole entry, looked up) above

Data set [20] concerns the target T2, Uridine phosphorylase 1. The data set can be described thus: Induction of uridine phosphorylase-mediated drug metabolism in human liver.
Data set [21] is described as follows: Half life in mouse plasma. The data set is classed as ADME, cell-free.

`N#Cc1ccc(O)[nH]c1=O` gave an IC50 in [1] of more than 100 µM. Further, the inhibition in [2] is 67%. For the same compound, the results for the Kis in data set [3] and in [7] were 565 nM and 2610 nM, respectively. In addition, the Kii in data set [4] is 666 nM; in data set [6], 2550 nM. The inhibition entry in data set [5] is “inactive”.

For the compound `Cc1ccc(O)[nH]c1=O`, the inhibition in data set [2] stood at 12%.

Regarding `Cc1c(CNCC(O)CO)c(O)[nH]c(=O)c1C#N` (stereo not given), the IC50 in data set [1] is more than 100 µM. Besides, in [2], the inhibition was 78%. The inhibition result in data set [5] was “inactive”. In [8], the Kis was 109 nM. Further, in [9], the Kii was 182 nM.

For the compound `N#Cc1c(Cc2ccccc2)cc(O)[nH]c1=O`, in [2], the inhibition was 2%.

As to `N#Cc1c(-c2ccccc2)cc(O)[nH]c1=O`, the inhibition in data set [2] was found to be 42%.

For the compound `Cc1c(CN2CCOCC2)c(O)[nH]c(=O)c1C#N`, the inhibition in data set [2] was determined as 51%.

For `Cc1cc(O)[nH]c(=O)c1C`, the inhibition in data set [2] worked out at 9.5%.

For `Cc1c(CNCCO)c(O)[nH]c(=O)c1C#N`, in data set [1], the IC50 was more than 100 µM. Also, the inhibition in data set [2] is 80%. Besides, the inhibition entry in data set [5] was “inactive”. Moreover, the Kis in [8] amounted to 68 nM. Besides, the “fold change (FC)” value in [10] was 6; in [15], 9. Also, the Activity entry in [11] and in data set [14] was “Non-toxic” in each case. Besides, the result in data set [12] and in [13] was inactive. The Kii in data set [9] worked out at 127 nM.

Consider `Cc1cc(O)[nH]c(=O)c1C#N`, for which the IC50 in data set [1] was more than 100 µM. Also, in data set [2], the inhibition was 70%. In addition, in data set [5], the inhibition entry is “inactive”. Moreover, the Kii was determined as 635 nM in data set [6] and 332 nM in [9]. In addition, the “fold change (FC)” value in data set [10] is reported as 12. The Kis in data set [7] was 375 nM. Further, the Activity entry in data set [11] and in [14] was “Non-toxic” each time. The outcome in [12], in data set [13] and in [16] was inactive.

Take `Cc1c(CN(C)C)c(O)[nH]c(=O)c1C#N`: the IC50 in [1] was more than 100 µM. Also, in data set [2], the inhibition is 81%. Also, the inhibition result in data set [5] is “inactive”. Moreover, the Kis in data set [8] turned out to be 99 nM. In addition, the Kii in [9] worked out at 107 nM.

For `CCCc1cc(O)[nH]c(=O)c1C#N`, in data set [2], the inhibition is 16%.

`Cc1c(-c2ccccc2)c(O)[nH]c(=O)c1C#N`: the inhibition in [2] came out at 12%.

`Cc1c(CNC(CO)CO)c(O)[nH]c(=O)c1C#N`: the IC50 in [1] is more than 100 µM. In addition, in data set [2], the inhibition came to 82%. The inhibition entry in data set [5] was “inactive”. Besides, the Kd in data set [17] came out at 7 µM. In data set [8], the Kis worked out at 94 nM. Also, in data set [9], the Kii was 98 nM.

Take `O=c1[nH]cc(CNCCO)c(=O)[nH]1`: the inhibition in [2] was found to be 2%.

`Cc1c(CN2CCCCC2)c(O)[nH]c(=O)c1C#N`: in [2], the inhibition was found to be 49%.

As to `CCc1cc(O)[nH]c(=O)c1C#N`, the inhibition in data set [2] stood at 25%.

With `CC(C)c1cc(O)[nH]c(=O)c1C#N`, in data set [2], the inhibition was found to be 31%.

Regarding `CCN(CC)Cc1c(O)[nH]c(=O)c(C#N)c1C`, the inhibition in data set [2] came to 25%.

For the compound `O=c1[nH]c(=O)n(COCCO)cc1Cc1ccccc1`, in [18], the affinity corresponds to a Ki of 0.1 µM. Also, the Kd in data set [19] amounted to 1.2 µM. Also, the figures for the Kis in data set [3] and in [8] were 547 nM and 130 nM, respectively. Moreover, in data set [4], the Kii was 317 nM. Besides, the Activity result in data set [14] was “Non-toxic”. The outcome in data set [16] was inactive.

Consider `Cc1cc(O)[nH]c(=O)c1`, for which, in data set [2], the inhibition worked out at 16%.

For the compound `O=c1cccc(O)[nH]1`, in data set [2], the inhibition was found to be 38%.

In the case of `Cc1c(Cc2ccccc2)c(O)[nH]c(=O)c1C#N`, in data set [2], the inhibition was 43%.

Compound `O=c1ccn([C@@H]2O[C@H](CO)[C@@H](O)[C@H]2O)c(=O)[nH]1` [URIDINE] returned a metabolised in data set [20] of more than 80%. For the same compound, the half-life in data set [21] is 2 min.

In general, IC50 refers to the concentration that inhibits the measured activity by half. By inhibition is commonly meant the share of the control response that was lost under treatment. In general, Kd refers to the free concentration of one partner at which half of the binding sites on the other are occupied at equilibrium, for simple one-to-one binding. By Ki is commonly meant a measure of affinity in units of concentration, obtained from inhibition or displacement. High values mean lower affinity, low ones higher affinity. What is called half-life is how long it takes for the measured level to halve. Read a low half-life as rapid decline.
